Measured values: ChEMBL document CHEMBL4725242, “Discovery of GS-9688 (Selgantolimod) as a Potent and Selective Oral Toll-Like Receptor 8 Agonist for the Treatment of Chronic Hepatitis B” (J Med Chem, 2020)
The source made the active and inactive calls.

What was measured:
[1] = Clearance in cynomolgus monkey hepatic microsomes at 2 uM measured up to 60 mins in presence of NADPH generating system by LC-MS/MS analysis; type: ADME, Macaca fascicularis, Microsome; conditions: liver microsomes
[2] = Drug metabolism in human hepatocytes assessed as core oxidation; type: ADME, cell-based, Hepatocyte
[3] = Drug metabolism in human hepatocytes assessed as hydroxyl oxidation to the acid; type: ADME, cell-based, Hepatocyte
[4] = Clearance in Sprague-Dawley rat at 1 mg/kg, iv administered as 30 mins infusion by HPLC-MS analysis; type: ADME, organism-based; conditions: in vivo
How it was run: (§1)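 30-min intravenous infusion: Sprague Dawley rats 1 mg/kg, beagle dogs 0.25 mg/kg, cynomolgus monkeys 0.1 mg/kg; n = 3 per species, reported as mean ± SD.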

[5] = Volume of distribution at steady state in cynomolgus monkey at 0.1 mg/kg, iv administered as 30 mins infusion by HPLC-MS analysis; type: ADME, organism-based, Macaca fascicularis; conditions: in vivo, read-out: Vdss; how it was run: as §1
[6] = AUC (infinity) in cynomolgus monkey at 3 mg/kg, po administered via gavage by HPLC-MS analysis; type: ADME, organism-based, Macaca fascicularis; set-up: route oral, time infinity, dose 3 mg/kg; conditions: in vivo
How it was run: (§2)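 Oral dosing in 2% ethanol/40% PEG 300/58% 0.01N HCl: Sprague Dawley rats 5 mg/kg, beagle dogs 0.5 mg/kg, cynomolgus monkeys 3 mg/kg.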

[7] = Oral bioavailability in cynomolgus monkey at 3 mg/kg administered via gavage by HPLC-MS analysis; type: ADME, organism-based, Macaca fascicularis; conditions: in vivo; how it was run: as §2
[8] = Drug absorption in Beagle dog at 0.5 mg/kg, po administered via gavage by HPLC-MS analysis; type: ADME, organism-based, Canis lupus familiaris; conditions: in vivo, read-out: Drug absorption; how it was run: as §2
[9] = Drug absorption in cynomolgus monkey at 3 mg/kg, po administered via gavage by HPLC-MS analysis; type: ADME, organism-based, Macaca fascicularis; conditions: in vivo, read-out: Drug absorption; how it was run: as §2
[10] = molecular target: T1, Toll-like receptor 9 (Homo sapiens) (UniProt Q9NR96); assay: Agonist activity at human TLR9 expressed in HEK293 cells assessed as increase in NF-kappaB activation up to 10 uM incubated for 18 hrs by quanti-blue SEAP reporter gene assay; type: cell-based; conditions: dose microM <=10, time […]
T1 sequence (whole entry): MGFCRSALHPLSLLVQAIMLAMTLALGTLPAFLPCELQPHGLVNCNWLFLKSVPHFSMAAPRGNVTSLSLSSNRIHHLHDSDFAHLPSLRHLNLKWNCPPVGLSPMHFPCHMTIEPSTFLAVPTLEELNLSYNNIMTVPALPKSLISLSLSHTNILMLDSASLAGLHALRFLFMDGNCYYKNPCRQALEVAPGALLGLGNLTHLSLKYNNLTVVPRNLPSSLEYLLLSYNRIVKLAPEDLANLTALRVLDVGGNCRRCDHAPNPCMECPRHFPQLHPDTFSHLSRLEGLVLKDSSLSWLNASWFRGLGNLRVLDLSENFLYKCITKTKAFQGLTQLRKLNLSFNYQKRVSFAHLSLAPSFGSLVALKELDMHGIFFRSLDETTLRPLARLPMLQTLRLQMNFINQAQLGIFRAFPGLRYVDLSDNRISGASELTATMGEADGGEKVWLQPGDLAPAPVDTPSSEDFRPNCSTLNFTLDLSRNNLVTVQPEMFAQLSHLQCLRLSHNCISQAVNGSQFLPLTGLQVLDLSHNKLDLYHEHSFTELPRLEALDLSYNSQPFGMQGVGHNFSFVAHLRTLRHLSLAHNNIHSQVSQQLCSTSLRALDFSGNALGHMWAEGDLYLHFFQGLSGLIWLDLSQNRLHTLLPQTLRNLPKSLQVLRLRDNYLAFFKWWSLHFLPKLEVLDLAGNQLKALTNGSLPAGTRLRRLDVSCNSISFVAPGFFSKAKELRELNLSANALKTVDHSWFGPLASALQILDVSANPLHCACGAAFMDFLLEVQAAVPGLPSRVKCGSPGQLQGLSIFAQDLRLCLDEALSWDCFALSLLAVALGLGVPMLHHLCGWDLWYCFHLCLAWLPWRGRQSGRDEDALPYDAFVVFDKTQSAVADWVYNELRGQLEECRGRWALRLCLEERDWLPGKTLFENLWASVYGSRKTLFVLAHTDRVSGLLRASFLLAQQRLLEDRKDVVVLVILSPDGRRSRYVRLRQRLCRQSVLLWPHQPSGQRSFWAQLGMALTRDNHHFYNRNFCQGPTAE
How it was run: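 HEK293 cells stably expressing individual human TLRs or other innate immune receptors, used as reporter gene assays. Minimum effective concentration defined as the level giving a 3-fold rise over background.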

Hepatitis B virus = assay: Antiviral activity against HBV infected in human primary hepatocytes; type: functional, organism-based; conditions: Primary hepatocyte
Toll-like receptor 8 = molecular target: T2, Toll-like receptor 8 (Homo sapiens, UniProt Q9NR97); assay: Agonist activity at TLR8 in human cryopreserved PBMC assessed as induction of IL-12p40 production measured after 24 hrs
T2 sequence (Q9NR97 whole entry): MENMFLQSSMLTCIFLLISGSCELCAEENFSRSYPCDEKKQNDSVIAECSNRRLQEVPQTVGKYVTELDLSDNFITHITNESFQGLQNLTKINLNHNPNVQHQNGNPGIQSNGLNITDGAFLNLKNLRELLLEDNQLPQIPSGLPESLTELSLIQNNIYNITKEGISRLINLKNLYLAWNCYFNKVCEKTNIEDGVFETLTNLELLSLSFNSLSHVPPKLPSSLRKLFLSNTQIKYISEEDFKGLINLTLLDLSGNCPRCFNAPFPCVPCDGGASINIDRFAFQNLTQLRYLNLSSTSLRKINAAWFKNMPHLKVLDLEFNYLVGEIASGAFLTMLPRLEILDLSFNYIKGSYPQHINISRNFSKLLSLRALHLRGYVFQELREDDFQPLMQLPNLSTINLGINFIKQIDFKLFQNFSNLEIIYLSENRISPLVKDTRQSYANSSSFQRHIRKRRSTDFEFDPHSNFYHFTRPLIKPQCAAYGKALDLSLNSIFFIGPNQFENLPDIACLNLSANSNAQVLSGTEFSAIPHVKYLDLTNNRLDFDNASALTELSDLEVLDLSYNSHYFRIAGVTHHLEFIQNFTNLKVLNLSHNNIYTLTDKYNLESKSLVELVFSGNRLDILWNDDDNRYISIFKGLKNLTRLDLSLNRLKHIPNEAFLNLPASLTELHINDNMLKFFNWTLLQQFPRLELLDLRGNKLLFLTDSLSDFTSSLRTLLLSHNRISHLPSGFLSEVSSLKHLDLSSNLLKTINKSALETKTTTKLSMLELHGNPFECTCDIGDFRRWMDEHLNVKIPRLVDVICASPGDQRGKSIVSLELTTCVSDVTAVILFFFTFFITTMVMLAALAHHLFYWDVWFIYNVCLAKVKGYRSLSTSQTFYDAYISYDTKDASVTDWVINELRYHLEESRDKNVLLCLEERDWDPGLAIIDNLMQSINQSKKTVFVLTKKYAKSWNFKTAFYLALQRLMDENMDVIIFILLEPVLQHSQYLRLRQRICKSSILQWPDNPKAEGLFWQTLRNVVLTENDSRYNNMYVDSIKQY

CLhep predicted at 2 µM [1]: 25 mL/min/kg
Drug metabolism [2]: Metabolite_Notdetected
Drug metabolism [3]: Metabolite_Detected
clearance [4]: 30 mL/min/kg
Vd [5]: 2.1 L/kg
AUC(0-inf) [6]: 4.7 nM·h
bioavailability [7]: 0.3%
Fa [8]: 28%
Fa [9]: 100%
Activity [10]: inactive
EC50 (Toll-like receptor 8): 220 nM
Structure (SMILES): CCCC[C@](C)(CO)Nc1nc(N)nc2cc(F)cnc12 [SELGANTOLIMOD]
Activity (Hepatitis B virus): inactive
